In ChEMBL document CHEMBL3108739, “Activation and inhibition of thermosensitive TRP channels by voacangine, an alkaloid present in Voacanga africana, an African tree” (J Nat Prod, 2014):
Active and inactive are the calls of the source. The calls are words filed in the database; no cut-off is given here.

What was measured:
[1] = biological target: Transient receptor potential cation channel subfamily A member 1 (Homo sapiens, UniProt O75762); test: Agonist activity at TRPA1 isolated from human W138 cells expressed in HEK293T cells assessed as intracellular Ca2+ influx by Fluo-4 AM staining-based fluorescence analysis; type: cell-based
In short: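 Tetracycline-induced (1 μg/mL) stable hTRPA1 in HEK T-REx cells, Fluo-4 AM loaded (3 μM, 1 h, 37 °C) in HEPES buffer pH 7.4 with probenecid; Ca2+ read at 37 °C. Responses as % of 5 μM ionomycin or of 100 μM AITC; TREx cells without TRPA1 as control; n = 4−8.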

[2] = biological target: T1, Transient receptor potential cation channel subfamily V member 1 (Homo sapiens, UniProt Q8NER1); test: Antagonist activity at human brain TRPV1 expressed in HEK293T cells assessed as inhibition of CAP-induced intracellular Ca2+ influx by fluorescence-based assay; type: cell-based, HEK-293T
In short: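 hTRPV1-HEK293T, Fluo-4 Ca2+ at 37 °C; antagonist (0.3−100 μM) preincubated 3 min then 0.01 μM capsaicin; DMSO final 0.1−1%. IC50 from dose−inhibition curves; data as % of 10 μM capsaicin.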

[3] = biological target: T1, Transient receptor potential cation channel subfamily V member 1; test: Competitive antagonist activity at human brain TRPV1 expressed in HEK293T cells assessed as inhibition of CAP-induced intracellular Ca2+ influx preincubated for 3 mins followed by CAP challenge by Schlid plot analysis; type: cell-based
In short: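 hTRPV1-HEK293T; capsaicin curves 0.0001−10 μM with 10, 30, 50 μM compound after 3 min preincubation. Schild plots (log(dose ratio − 1) vs log antagonist), six series; slope not differing from unity taken as competitive; KB derived.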

[4] = biological target: T1, Transient receptor potential cation channel subfamily V member 1; test: Competitive antagonist activity at human brain TRPV1 expressed in HEK293T cells assessed as inhibition of CAP-induced intracellular Ca2+ influx at 50 uM preincubated for 3 mins followed by CAP challenge measured after 10 mins of post compound washout; type: cell-based; conditions: HEK-293T
In short: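 hTRPV1-HEK293T cells incubated 3 min with 50 μM compound, washed six times with buffer, kept 10 min at 37 °C in dark, then challenged with 0.01 μM capsaicin; Fluo-4 Ca2+ read-out as % of 10 μM capsaicin.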

[5] = biological target: T2, Transient receptor potential cation channel subfamily V member 2 (Homo sapiens) (UniProt Q9Y5S1); test: Agonist activity at human TRPV2 expressed in HEK293T cells assessed as intracellular Ca2+ influx at 100 uM by Fluo-4 AM staining-based fluorescence analysis; type: cell-based; conditions: HEK-293T
T2 sequence (whole entry): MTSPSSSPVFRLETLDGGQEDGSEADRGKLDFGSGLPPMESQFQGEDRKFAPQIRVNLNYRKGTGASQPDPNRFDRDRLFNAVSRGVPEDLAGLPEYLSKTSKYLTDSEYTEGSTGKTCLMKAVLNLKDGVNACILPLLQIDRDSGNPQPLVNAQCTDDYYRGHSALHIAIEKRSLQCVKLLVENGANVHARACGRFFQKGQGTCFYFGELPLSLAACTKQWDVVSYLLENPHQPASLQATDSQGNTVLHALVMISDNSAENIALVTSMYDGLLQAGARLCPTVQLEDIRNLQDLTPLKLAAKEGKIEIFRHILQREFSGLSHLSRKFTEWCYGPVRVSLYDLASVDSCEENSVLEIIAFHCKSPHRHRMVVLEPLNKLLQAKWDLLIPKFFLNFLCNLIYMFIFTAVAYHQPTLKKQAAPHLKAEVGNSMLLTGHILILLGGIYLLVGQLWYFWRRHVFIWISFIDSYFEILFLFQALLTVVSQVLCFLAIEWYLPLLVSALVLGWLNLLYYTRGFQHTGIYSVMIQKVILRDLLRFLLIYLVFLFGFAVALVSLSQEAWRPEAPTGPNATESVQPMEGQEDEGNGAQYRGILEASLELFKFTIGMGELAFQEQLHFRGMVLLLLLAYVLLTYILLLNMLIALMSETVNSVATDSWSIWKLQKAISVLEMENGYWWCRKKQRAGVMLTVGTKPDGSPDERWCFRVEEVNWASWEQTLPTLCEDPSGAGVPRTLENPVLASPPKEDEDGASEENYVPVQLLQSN
In short: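 hTRPV2 transiently transfected into HEK293T, seeded 6 h after transfection and used 18 h later. Fluo-4 loading in probenecid-free buffer, 37 °C. Agonist 30 and 40 μM LPC; ruthenium red 5 μM as reference blocker; 100 μM compound given alone or pretreated 3 min. Read-out ΔF/F0 (%).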

[6] = biological target: Transient receptor potential cation channel subfamily M member 8 (Mus musculus, UniProt Q8R4D5); test: Competitive antagonist at TRPM8 isolated from mouse dorsal root ganglion cells expressed in HEK T-REx cells assessed as inhibition of menthol-induced intracellular Ca2+ influx by Schlid plot analysis
[7] = biological target: Transient receptor potential cation channel subfamily M member 8 (Mus musculus) (UniProt Q8R4D5); conditions: Dorsal root ganglion, HEK T-REx, 100 uM
[8] = biological target: Transient receptor potential cation channel subfamily M member 8 (Mus musculus) (UniProt Q8R4D5); conditions: Dorsal root ganglion, HEK T-REx, 100 uM; remark: listed apart in the source
[9] = biological target: Transient receptor potential cation channel subfamily M member 8 (Mus musculus) (UniProt Q8R4D5); conditions: Dorsal root ganglion, HEK T-REx, 3 to 30 uM
[10] = biological target: Transient receptor potential cation channel subfamily M member 8 (Mus musculus) (UniProt Q8R4D5); conditions: Dorsal root ganglion, HEK T-REx, 5 to 100 uM
[11] = biological target: T1, Transient receptor potential cation channel subfamily V member 1; test: Antagonist activity at human brain TRPV1 expressed in HEK293T cells assessed as inhibition of proton-induced intracellular Ca2+ influx at 10 uM by fluorescence-based assay; conditions: HEK-293T

Chain of Transient receptor potential cation channel subfamily M member 8 (Mus musculus) (Q8R4D5 whole entry): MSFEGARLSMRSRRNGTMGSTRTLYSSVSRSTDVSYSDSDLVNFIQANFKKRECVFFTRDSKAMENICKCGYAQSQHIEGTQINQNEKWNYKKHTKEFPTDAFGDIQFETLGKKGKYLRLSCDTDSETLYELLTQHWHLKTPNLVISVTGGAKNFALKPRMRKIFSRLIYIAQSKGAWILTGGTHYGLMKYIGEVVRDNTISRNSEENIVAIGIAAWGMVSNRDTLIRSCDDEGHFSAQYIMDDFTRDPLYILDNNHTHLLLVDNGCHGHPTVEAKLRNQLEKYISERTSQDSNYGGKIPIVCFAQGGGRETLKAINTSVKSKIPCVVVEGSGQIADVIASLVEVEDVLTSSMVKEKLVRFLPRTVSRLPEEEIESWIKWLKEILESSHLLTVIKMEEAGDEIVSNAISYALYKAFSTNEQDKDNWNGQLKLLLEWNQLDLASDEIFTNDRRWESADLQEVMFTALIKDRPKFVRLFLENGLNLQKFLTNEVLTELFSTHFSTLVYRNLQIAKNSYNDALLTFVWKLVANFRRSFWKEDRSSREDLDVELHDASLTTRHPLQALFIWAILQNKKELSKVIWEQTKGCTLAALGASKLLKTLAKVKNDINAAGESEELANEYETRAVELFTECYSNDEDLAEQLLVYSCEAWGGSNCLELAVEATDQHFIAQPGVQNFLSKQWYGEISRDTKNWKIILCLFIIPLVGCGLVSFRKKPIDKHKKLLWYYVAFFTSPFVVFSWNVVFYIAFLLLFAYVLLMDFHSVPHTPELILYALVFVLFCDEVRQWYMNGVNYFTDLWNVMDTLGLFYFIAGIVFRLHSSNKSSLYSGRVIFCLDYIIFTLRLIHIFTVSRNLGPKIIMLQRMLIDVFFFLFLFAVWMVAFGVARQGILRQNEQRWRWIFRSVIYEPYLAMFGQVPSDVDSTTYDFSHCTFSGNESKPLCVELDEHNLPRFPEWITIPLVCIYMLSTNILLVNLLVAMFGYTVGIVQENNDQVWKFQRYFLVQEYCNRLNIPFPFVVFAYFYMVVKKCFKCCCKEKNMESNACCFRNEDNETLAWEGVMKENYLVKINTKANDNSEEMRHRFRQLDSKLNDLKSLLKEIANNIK
T1 sequence (Q8NER1 whole entry): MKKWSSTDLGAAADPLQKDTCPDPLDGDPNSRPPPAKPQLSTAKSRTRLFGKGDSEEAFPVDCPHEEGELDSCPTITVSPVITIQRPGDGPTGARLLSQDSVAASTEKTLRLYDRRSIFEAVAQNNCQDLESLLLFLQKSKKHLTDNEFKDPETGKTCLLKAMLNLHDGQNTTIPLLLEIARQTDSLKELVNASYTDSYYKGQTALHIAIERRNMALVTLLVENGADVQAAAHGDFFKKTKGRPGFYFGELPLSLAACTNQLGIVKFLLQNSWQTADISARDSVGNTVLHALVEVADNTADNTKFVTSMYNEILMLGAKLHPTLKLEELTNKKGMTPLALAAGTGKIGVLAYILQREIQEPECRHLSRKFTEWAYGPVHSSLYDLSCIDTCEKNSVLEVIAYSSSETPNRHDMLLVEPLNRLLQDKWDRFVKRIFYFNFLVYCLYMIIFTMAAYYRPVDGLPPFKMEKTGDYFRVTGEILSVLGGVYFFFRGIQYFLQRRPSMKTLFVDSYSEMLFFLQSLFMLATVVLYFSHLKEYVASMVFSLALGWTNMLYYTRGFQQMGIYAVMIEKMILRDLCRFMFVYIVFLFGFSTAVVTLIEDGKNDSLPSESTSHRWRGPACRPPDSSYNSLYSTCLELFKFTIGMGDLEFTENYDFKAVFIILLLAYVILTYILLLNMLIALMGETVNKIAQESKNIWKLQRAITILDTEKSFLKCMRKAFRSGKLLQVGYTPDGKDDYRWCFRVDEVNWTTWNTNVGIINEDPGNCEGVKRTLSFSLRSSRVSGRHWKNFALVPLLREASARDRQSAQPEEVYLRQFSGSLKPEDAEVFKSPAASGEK
Chain of Transient receptor potential cation channel subfamily A member 1 (O75762 whole entry): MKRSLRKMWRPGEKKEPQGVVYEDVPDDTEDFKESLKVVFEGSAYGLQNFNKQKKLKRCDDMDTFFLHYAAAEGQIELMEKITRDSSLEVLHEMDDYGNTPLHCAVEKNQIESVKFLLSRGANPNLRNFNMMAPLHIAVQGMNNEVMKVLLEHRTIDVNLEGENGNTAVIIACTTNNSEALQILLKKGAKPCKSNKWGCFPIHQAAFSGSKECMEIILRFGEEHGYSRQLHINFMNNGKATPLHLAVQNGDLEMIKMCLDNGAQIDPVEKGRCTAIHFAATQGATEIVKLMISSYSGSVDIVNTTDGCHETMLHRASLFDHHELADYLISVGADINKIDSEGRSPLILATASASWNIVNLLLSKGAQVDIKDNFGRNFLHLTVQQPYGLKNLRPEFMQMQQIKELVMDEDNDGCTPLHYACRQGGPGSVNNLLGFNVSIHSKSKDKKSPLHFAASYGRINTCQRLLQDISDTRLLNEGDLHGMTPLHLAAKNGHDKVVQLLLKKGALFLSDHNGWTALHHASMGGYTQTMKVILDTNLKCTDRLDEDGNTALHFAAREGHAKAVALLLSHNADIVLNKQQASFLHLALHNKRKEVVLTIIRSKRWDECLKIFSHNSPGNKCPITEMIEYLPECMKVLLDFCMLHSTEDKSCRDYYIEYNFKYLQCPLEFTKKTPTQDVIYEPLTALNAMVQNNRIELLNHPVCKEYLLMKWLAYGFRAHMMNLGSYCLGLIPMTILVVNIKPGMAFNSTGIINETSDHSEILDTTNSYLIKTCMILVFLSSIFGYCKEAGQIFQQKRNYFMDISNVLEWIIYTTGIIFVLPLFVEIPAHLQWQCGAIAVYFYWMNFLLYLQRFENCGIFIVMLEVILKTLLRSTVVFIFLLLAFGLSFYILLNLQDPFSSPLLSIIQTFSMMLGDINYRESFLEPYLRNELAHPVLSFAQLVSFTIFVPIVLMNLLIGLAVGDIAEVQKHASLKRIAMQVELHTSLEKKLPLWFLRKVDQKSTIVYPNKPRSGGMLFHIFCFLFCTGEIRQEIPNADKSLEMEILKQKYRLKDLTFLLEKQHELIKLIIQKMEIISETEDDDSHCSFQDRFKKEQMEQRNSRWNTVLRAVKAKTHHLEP
Chain of Transient receptor potential cation channel subfamily M member 8 (Q8R4D5 whole entry): as the sequence (Q8R4D5 whole entry) above

CC[C@H]1C[C@@H]2CN3CCc4c([nH]c5ccc(OC)cc45)[C@](C(=O)OC)(C2)[C@H]13 [VOACANGINE] was tested, and the EC50 [1] was 8 µM, the Activity ([1]; HEK-293T) was “Dose-dependent effect” and the IC50 [2] was 50 µM. For the same compound, the inhibition ([2]; HEK-293T) was “Dose-dependent effect”, the Kb ([3]; HEK-293T) was 18 µM and the Kb ([3]; read-out: pA2 (converted)) was 20 µM. The inhibition [4] was “inactive”, the Activity [5] was “inactive” and the Kb [6] was 7.94 µM. The inhibition [7] was “Active”, the inhibition [8] was “Active” and the inhibition [9] was “Active”. For the same compound, the inhibition [10] was “Active” and the inhibition [11] was “inactive”.
